The structures appear in SMILES notation.

In series [1] the test system is Raji. The experiment in a line: Inhibition of TPA-induced EBV-early antigen activation in human Raji cells assessed as EA induction at 100 molar ratio after 48 hrs relative to TPA. It is filed as cell-based. The arrangement: scale not given: the % may be the effect or the level left. Particulars: human gammaherpesvirus 4. An outline of the steps: (§1)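 Raji cells (virus non-producer, spontaneous EA activation <0.1%) incubated 48 h at 37 °C with 4 mM n-butyric acid plus 32 pM TPA and compound in DMSO; smears stained by indirect immunofluorescence with NPC patient EBV-EA-positive serum, ≥500 cells counted; EA-positive cells expressed relative to butyrate+TPA control (100%); triplicates; IC50 as mol ratio to 32 pmol TPA.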

For series [2], the system named is Raji. Description: Inhibition of TPA-induced EBV-early antigen activation in human Raji cells assessed as EA induction at 500 molar ratio after 48 hrs relative to TPA. It is filed as cell-based. Particulars: human gammaherpesvirus 4. The arrangement: scale not given: the % may be the effect or the level left. An outline of the steps:
as §1

Series [3] can be described thus: Cytotoxicity against human Raji cells assessed as cell viability at 1000 molar ratio after 48 hrs by trypan blue staining method. It is filed as cell-based. The note with it: read-out: Activity. An outline of the steps: (§2)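 Raji cells (EBV genome-carrying, Burkitt's lymphoma) grown in RPMI-1640 with 10% FBS; incubated 48 h at 37 °C with 4 mM n-butyric acid, 32 pM TPA and test compound in DMSO at stated compound/TPA molar ratio; viability determined by Trypan blue staining.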

Series [4] can be described thus: Cytotoxicity against human Raji cells assessed as cell viability at 100 molar ratio after 48 hrs by trypan blue staining method. It is filed as cell-based. The note with it: read-out: Activity. The method, boiled down: as §2
A short description of series [5]: Cytotoxicity against human Raji cells assessed as cell viability at 500 molar ratio after 48 hrs by trypan blue staining method. In kind it is cell-based. Particulars: read-out: Activity. An outline of the steps:
as §2

Series [6] in a line: Cytotoxicity against human Raji cells assessed as cell viability at 10 molar ratio after 48 hrs by trypan blue staining method. The note with it: read-out: Activity. It is filed as cell-based. The method, boiled down: as §2
The nature of series [7]: Inhibition of TPA-induced EBV-early antigen activation in human Raji cells assessed as EA induction after 48 hrs relative to TPA. It is filed as cell-based, human gammaherpesvirus 4. The method, boiled down: as §1
Series [8] deals with Raji. Description: Inhibition of TPA-induced EBV-early antigen activation in human Raji cells assessed as EA induction at 10 molar ratio after 48 hrs relative to TPA. In kind it is cell-based. The arrangement: scale not given: the % may be the effect or the level left. The note with it: human gammaherpesvirus 4. The method, boiled down: as §1
The test system of series [9] is Raji. Description: Inhibition of TPA-induced EBV-early antigen activation in human Raji cells assessed as EA induction at 1000 molar ratio after 48 hrs relative to TPA. In kind it is cell-based. Set-up: scale not given: the % may be the effect or the level left. Particulars: human gammaherpesvirus 4. The method, boiled down:
as §1

As for `C=C(C)[C@@H]1CC[C@]2(C(=O)O)CC[C@]3(C)[C@H](CC[C@@H]4[C@@]5(C)CC[C@H](OC(=O)CCC/C=C\C/C=C\C/C=C\C/C=C\C/C=C\CC)C(C)(C)[C@@H]5CC[C@]43C)[C@@H]12`, the Activity worked out at 80.1% in series [1], 50.4% in series [2], 100% in series [8] and 15.3% in series [9]. For the same compound, in series [3], the viability at 48 h, 1000 molar ratio amounted to 60%. Besides, the viability at 48 h, 100 molar ratio in series [4] was greater than 80%. Moreover, in series [5], the viability at 48 h, 500 molar ratio was greater than 80%. Moreover, the viability at 48 h, 10 molar ratio in series [6] is greater than 80%. For the same compound, in [7], the IC50 turned out to be 523 molar ratio.

For `C=C(C)[C@@H]1CC[C@]2(C(=O)O)CC[C@]3(C)[C@H](CC[C@@H]4[C@@]5(C)C[C@H](O)C(C)(C)[C@@H]5CC[C@]43C)[C@@H]12`, the Activity in series [1] turned out to be 79%; in series [2], 39.2%; in series [8] it was 100%; in series [9], 14.2%. The viability at 48 h, 1000 molar ratio in series [3] was found to be 60%. Further, the viability at 48 h, 100 molar ratio in series [4] was greater than 80%. Moreover, in series [5], the viability at 48 h, 500 molar ratio is greater than 80%. Moreover, the viability at 48 h, 10 molar ratio in [6] is greater than 80%. Moreover, in [7], the IC50 is recorded as 475 molar ratio.

For the compound `C=C(C)[C@@H]1CC[C@]2(C(=O)O)CC[C@]3(C)[C@H](CC[C@@H]4[C@@]5(C)CC(=O)C(C)(C)[C@@H]5CC[C@]43C)[C@@H]12`, the Activity in series [1] was 74.3%; in [2], 36.4%; in series [8], 100%; in series [9], 10.1%. In series [3], the viability at 48 h, 1000 molar ratio turned out to be 60%. For the same compound, the viability at 48 h, 100 molar ratio in series [4] was greater than 80%. The viability at 48 h, 500 molar ratio in series [5] was greater than 80%. Also, in series [6], the viability at 48 h, 10 molar ratio is greater than 80%. Moreover, the IC50 in [7] is reported as 442 molar ratio.

`C=C(C)[C@@H]1CC[C@]2(C(=O)O)CC[C@]3(C)[C@H](CC[C@@H]4[C@@]5(C)CC[C@H](OC(=O)C[C@H](C)C(=O)O)C(C)(C)[C@@H]5CC[C@]43C)[C@@H]12`: the Activity in [1] turned out to be 71%; in series [2] it was 31.5%; in series [8], 94.2%; in series [9], 0%. Moreover, the viability at 48 h, 1000 molar ratio in [3] is 60%. Moreover, the viability at 48 h, 100 molar ratio in series [4] was greater than 80%. Further, the viability at 48 h, 500 molar ratio in series [5] was greater than 80%. Further, in series [6], the viability at 48 h, 10 molar ratio is greater than 80%. Moreover, in series [7], the IC50 is 308 molar ratio.

With `C=C(C)[C@@H]1CC[C@]2(C(=O)O)CC[C@]3(C)[C@H](CC[C@@H]4[C@@]5(C)C[C@H](OC(=O)CC(C)(C)C(=O)O)C(C)(C)[C@@H]5CC[C@]43C)[C@@H]12`, the Activity worked out at 73.1% in series [1], 35.6% in [2], 95.3% in [8] and 5.7% in series [9]. Moreover, the viability at 48 h, 1000 molar ratio in series [3] was 60%. Also, in series [4], the viability at 48 h, 100 molar ratio was greater than 80%. Moreover, the viability at 48 h, 500 molar ratio in series [5] was greater than 80%. Further, the viability at 48 h, 10 molar ratio in series [6] was greater than 80%. Moreover, in [7], the IC50 is listed as 352 molar ratio.

With `C=C(C)[C@@H]1CC[C@]2(C(=O)O)CC[C@]3(C)[C@H](CC[C@@H]4[C@@]5(C)CC[C@H](OC(=O)/C=C/C)C(C)(C)[C@@H]5CC[C@]43C)[C@@H]12`, the Activity worked out at 66.7% in series [1], 26.2% in series [2], 91.6% in series [8] and 0% in series [9]. The viability at 48 h, 1000 molar ratio in series [3] is 70%. Further, the viability at 48 h, 100 molar ratio in series [4] is greater than 80%. Besides, in series [5], the viability at 48 h, 500 molar ratio is greater than 80%. Besides, the viability at 48 h, 10 molar ratio in series [6] is greater than 80%. Besides, the IC50 in [7] came to 299 molar ratio.

Turning to `C=C(C)[C@@H]1CC[C@]2(C(=O)O)CC[C@]3(C)[C@H](CC[C@@H]4[C@@]5(C)CC[C@H](OC(=O)/C=C/C=C/C)C(C)(C)[C@@H]5CC[C@]43C)[C@@H]12`, the Activity was found to be 65.7% in series [1], 25.7% in [2], 90.2% in [8] and 0% in series [9]. The viability at 48 h, 1000 molar ratio in series [3] is 70%. Moreover, the viability at 48 h, 100 molar ratio in [4] was greater than 80%. Also, the viability at 48 h, 500 molar ratio in [5] was greater than 80%. The viability at 48 h, 10 molar ratio in [6] is greater than 80%. In addition, the IC50 in series [7] is given as 295 molar ratio.

Regarding `C=C(C)[C@@H]1CC[C@]2(C(=O)O)CC[C@]3(C)[C@H](CC[C@@H]4[C@@]5(C)CC[C@H](OC(=O)CCC/C=C\C/C=C\C/C=C\C/C=C\CCCCC)C(C)(C)[C@@H]5CC[C@]43C)[C@@H]12`, the Activity in series [1] is 79%; in [2], 46.1%; in series [8] it was 100%; in series [9], 12.3%. The viability at 48 h, 1000 molar ratio in series [3] was 60%. Moreover, the viability at 48 h, 100 molar ratio in series [4] was greater than 80%. Besides, in series [5], the viability at 48 h, 500 molar ratio is greater than 80%. Besides, the viability at 48 h, 10 molar ratio in series [6] was greater than 80%. For the same compound, the IC50 in series [7] worked out at 482 molar ratio.

Consider `C=C(C)[C@@H]1CC[C@]2(C(=O)O)CC[C@]3(C)[C@H](CC[C@@H]4[C@@]5(C)CC[C@H](OC(=O)CCCCCCC/C=C\CCCCCCCC)C(C)(C)[C@@H]5CC[C@]43C)[C@@H]12`, for which the Activity in series [1] was determined as 72.4%; in series [2], 33.7%; in [8], 92.5%; in series [9], 4.8%. Further, in series [3], the viability at 48 h, 1000 molar ratio amounted to 60%. The viability at 48 h, 100 molar ratio in series [4] was greater than 80%. Besides, in series [5], the viability at 48 h, 500 molar ratio is greater than 80%. In series [6], the viability at 48 h, 10 molar ratio was greater than 80%. Further, the IC50 in [7] was 344 molar ratio.

Regarding `C=C(C)[C@@H]1CC[C@]2(C(=O)O)CC[C@]3(C)[C@H](CC[C@@H]4[C@@]5(C)CC[C@H](OC(=O)C[C@H](C)CO)C(C)(C)[C@@H]5CC[C@]43C)[C@@H]12`, the Activity in series [1] stood at 70.1%; in [2], 29.3%; in series [8] it was 93.1%; in [9], 0%. Further, in series [3], the viability at 48 h, 1000 molar ratio came out at 70%. For the same compound, the viability at 48 h, 100 molar ratio in [4] was greater than 80%. Moreover, in series [5], the viability at 48 h, 500 molar ratio is greater than 80%. The viability at 48 h, 10 molar ratio in series [6] was greater than 80%. Moreover, the IC50 in series [7] worked out at 303 molar ratio.

Consider `C=C(C)[C@@H]1CC[C@]2(C(=O)O)CC[C@]3(C)[C@H](CC[C@@H]4[C@@]5(C)CC[C@H](OC(=O)C=C(C)C)C(C)(C)[C@@H]5CC[C@]43C)[C@@H]12`, for which the Activity in series [1] amounted to 62.5%; in [2] it was 23.5%; in [8] it was 88.7%; in series [9], 0%. In addition, the viability at 48 h, 1000 molar ratio in series [3] was 70%. The viability at 48 h, 100 molar ratio in [4] was greater than 80%. For the same compound, the viability at 48 h, 500 molar ratio in series [5] is greater than 80%. In addition, the viability at 48 h, 10 molar ratio in [6] is greater than 80%. Moreover, the IC50 in series [7] worked out at 285 molar ratio.

Turning to `C=C(C)[C@@H]1CC[C@]2(C(=O)O)CC[C@]3(C)[C@H](CC[C@@H]4[C@@]5(C)CC[C@H](O)C(C)(C)[C@@H]5CC[C@]43C)[C@@H]12` [BETULINIC ACID], the Activity in [1] stood at 75.1%; in [2] it was 37.2%; in series [8], 100%; in series [9], 7.9%. In addition, the viability at 48 h, 1000 molar ratio in series [3] was determined as 60%. Also, the viability at 48 h, 100 molar ratio in [4] is greater than 80%. For the same compound, in series [5], the viability at 48 h, 500 molar ratio is greater than 80%. Moreover, the viability at 48 h, 10 molar ratio in [6] was greater than 80%. In addition, in series [7], the IC50 is given as 403 molar ratio.

As to `C=C(C)[C@@H]1CC[C@]2(C(=O)O)CC[C@]3(C)[C@H](CC[C@@H]4[C@@]5(C)CC[C@H](OC(=O)C[C@@H](C)C(=O)O)C(C)(C)[C@@H]5CC[C@]43C)[C@@H]12`, the Activity in series [1] was 71.2%; in series [2] it was 31.8%; in [8], 94.7%; in series [9], 0%. For the same compound, the viability at 48 h, 1000 molar ratio in series [3] was 60%. In addition, the viability at 48 h, 100 molar ratio in [4] is greater than 80%. Further, in series [5], the viability at 48 h, 500 molar ratio is greater than 80%. For the same compound, the viability at 48 h, 10 molar ratio in [6] was greater than 80%. The IC50 in series [7] turned out to be 309 molar ratio.

Take `C=C(C)[C@@H]1CC[C@]2(C(=O)O)CC[C@]3(C)[C@H](CC[C@@H]4[C@@]5(C)CC[C@H](OC(=O)CC(C)(C)C(=O)O)C(C)(C)[C@@H]5CC[C@]43C)[C@@H]12` [BEVIRIMAT]: the values for the Activity in series [1], in series [2] and in series [9] were 74.2%, 36.1% and 6.1%, respectively. Further, in [3], the viability at 48 h, 1000 molar ratio was 60%. For the same compound, the viability at 48 h, 100 molar ratio in series [4] was greater than 80%. In addition, the viability at 48 h, 500 molar ratio in [5] was greater than 80%. Also, in [6], the viability at 48 h, 10 molar ratio is greater than 80%. In addition, in [7], the IC50 is listed as 396 molar ratio.

These data come from ChEMBL document CHEMBL1137008, “Cancer preventive agents 9. Betulinic acid derivatives as potent cancer chemopreventive agents” (Bioorg Med Chem Lett, 2009).
